Measured values published in ChEMBL document CHEMBL4627284, “Pyrimethamine conjugated histone deacetylase inhibitors: Design, synthesis and evidence for triple negative breast cancer selective cytotoxicity” (Bioorg Med Chem, 2020).
Calls of active or inactive are those of the source. The calls are words filed in the database; no cut-off is given here.

What was measured:
Histone deacetylase 1 [1] = target: T1, Histone deacetylase 1 (Homo sapiens, UniProt Q13547); experiment: Inhibition of human recombinant HDAC1 using fluorogenic HDAC substrate preincubated for 30 mins followed by substrate addition and measured after 15 mins by fluorogenic assay
T1 sequence (Q13547 whole entry): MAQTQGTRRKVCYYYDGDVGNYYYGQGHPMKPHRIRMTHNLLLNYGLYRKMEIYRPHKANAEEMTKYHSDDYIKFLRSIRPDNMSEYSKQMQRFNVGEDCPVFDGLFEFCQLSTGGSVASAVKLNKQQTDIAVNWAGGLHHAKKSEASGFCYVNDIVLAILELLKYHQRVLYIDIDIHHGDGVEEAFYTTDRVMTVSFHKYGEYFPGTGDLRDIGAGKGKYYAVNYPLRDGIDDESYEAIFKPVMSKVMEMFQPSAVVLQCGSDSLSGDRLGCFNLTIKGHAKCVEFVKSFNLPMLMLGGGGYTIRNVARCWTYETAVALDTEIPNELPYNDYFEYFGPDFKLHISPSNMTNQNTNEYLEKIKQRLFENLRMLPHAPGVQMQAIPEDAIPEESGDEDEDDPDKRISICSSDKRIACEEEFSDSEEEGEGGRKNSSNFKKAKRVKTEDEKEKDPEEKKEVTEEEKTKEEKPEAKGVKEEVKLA

[2] = target: T2, Protein deacetylase HDAC6 (Homo sapiens, UniProt Q9UBN7); experiment: Inhibition of human recombinant HDAC6 using fluorogenic HDAC substrate 3 preincubated for 30 mins followed by substrate addition and measured after 15 mins by fluorogenic assay
T2 sequence (Q9UBN7 whole entry): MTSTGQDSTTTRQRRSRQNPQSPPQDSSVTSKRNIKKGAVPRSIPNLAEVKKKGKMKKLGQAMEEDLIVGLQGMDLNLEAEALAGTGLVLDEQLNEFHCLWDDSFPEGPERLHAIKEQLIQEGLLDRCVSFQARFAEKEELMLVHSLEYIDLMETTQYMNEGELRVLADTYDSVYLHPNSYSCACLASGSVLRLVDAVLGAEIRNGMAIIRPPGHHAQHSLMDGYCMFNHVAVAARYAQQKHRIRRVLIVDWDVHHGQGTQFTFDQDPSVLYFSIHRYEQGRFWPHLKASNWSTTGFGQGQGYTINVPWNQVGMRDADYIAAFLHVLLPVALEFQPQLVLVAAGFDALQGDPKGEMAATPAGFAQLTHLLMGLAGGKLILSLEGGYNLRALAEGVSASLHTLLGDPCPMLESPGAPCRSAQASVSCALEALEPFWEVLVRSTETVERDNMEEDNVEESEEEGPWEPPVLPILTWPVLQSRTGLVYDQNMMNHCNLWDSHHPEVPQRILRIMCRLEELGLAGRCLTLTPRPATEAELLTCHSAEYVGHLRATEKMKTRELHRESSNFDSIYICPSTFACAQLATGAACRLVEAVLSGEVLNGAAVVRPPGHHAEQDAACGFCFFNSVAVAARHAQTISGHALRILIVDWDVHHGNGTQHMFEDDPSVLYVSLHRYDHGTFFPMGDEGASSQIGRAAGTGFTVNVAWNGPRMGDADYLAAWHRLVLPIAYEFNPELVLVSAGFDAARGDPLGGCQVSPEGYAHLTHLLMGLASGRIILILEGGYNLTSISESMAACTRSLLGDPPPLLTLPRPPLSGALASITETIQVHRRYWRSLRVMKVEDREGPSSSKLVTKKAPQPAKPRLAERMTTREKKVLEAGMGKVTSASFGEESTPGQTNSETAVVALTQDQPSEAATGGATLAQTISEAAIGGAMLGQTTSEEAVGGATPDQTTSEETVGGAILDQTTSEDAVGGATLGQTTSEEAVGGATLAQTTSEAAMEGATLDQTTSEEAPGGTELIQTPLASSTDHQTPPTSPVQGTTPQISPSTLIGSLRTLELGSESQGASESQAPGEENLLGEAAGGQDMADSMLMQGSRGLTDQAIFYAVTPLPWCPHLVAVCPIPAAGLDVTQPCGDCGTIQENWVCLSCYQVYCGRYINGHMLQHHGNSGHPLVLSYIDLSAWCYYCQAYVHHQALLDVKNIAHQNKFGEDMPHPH

Histone deacetylase 8 = target: T3, Histone deacetylase 8 (Homo sapiens, UniProt Q9BY41); experiment: Inhibition of human recombinant HDAC8 using fluorogenic HDAC substrate class 2A preincubated for 30 mins followed by substrate addition and measured after 15 mins by fluorogenic assay
T3 sequence (Q9BY41 whole entry): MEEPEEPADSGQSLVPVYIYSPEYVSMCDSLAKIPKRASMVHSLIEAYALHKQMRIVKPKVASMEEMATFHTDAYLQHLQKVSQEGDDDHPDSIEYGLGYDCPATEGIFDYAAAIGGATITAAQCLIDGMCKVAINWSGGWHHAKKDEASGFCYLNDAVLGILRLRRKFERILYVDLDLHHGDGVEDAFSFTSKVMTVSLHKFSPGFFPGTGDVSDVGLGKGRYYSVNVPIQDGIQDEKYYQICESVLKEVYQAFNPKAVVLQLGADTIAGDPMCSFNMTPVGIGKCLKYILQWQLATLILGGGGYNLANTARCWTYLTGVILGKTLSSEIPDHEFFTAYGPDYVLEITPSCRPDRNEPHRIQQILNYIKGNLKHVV

A549 = experiment: cells; assay type: functional, cell-based; conditions: Homo sapiens, A549, 72 h
MCF7 = experiment: cells; assay type: functional, cell-based; conditions: Homo sapiens, MCF7, 72 h
MDA-MB-231 [3] = experiment: cells; assay type: functional, cell-based; conditions: Homo sapiens, MDA-MB-231, 72 h
Histone deacetylase 1 [4] = target: T1, Histone deacetylase 1; experiment: Inhibition of HDAC1 in human MDA-MB-231 cells assessed as accumulation of acetylated H4 at 12.5 to 50 uM by western blot analysis; assay type: cell-based
Outline: (§1)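 MDA-MB-231 cells were grown in DMEM for 24 h, serum-starved for 24 h, then treated for 4 h (DMSO control). Lysates were made in RIPA with protease and phosphatase inhibitors and normalized by BCA. 20-40 µg was run on 4-20% gels and transferred to PVDF, which was blocked in 5% BSA. Membranes were probed overnight for acetyl-α-tubulin or acetyl-H4, then with secondary for 1 h, and bands were quantified by infrared imaging.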

[5] = target: T4, Protein deacetylase HDAC6 (Homo sapiens) (UniProt Q9UBN7); experiment: Inhibition of HDAC6 in human MDA-MB-231 cells assessed as accumulation of acetylated tubulin at 12.5 to 50 uM by western blot analysis; assay type: cell-based; outline: as §1
T4 sequence (whole entry): T2 sequence (Q9UBN7 whole entry)

[6] = target: Signal transducer and activator of transcription 3 (Homo sapiens) (UniProt P40763); experiment: Inhibition of STAT3 in human MDA-MB-231 cells assessed as upregulation of p-p38 expression after 24 hrs by western blot analysis; assay type: cell-based
Signal transducer and activator of transcription 3 (Homo sapiens), sequence (P40763 whole entry): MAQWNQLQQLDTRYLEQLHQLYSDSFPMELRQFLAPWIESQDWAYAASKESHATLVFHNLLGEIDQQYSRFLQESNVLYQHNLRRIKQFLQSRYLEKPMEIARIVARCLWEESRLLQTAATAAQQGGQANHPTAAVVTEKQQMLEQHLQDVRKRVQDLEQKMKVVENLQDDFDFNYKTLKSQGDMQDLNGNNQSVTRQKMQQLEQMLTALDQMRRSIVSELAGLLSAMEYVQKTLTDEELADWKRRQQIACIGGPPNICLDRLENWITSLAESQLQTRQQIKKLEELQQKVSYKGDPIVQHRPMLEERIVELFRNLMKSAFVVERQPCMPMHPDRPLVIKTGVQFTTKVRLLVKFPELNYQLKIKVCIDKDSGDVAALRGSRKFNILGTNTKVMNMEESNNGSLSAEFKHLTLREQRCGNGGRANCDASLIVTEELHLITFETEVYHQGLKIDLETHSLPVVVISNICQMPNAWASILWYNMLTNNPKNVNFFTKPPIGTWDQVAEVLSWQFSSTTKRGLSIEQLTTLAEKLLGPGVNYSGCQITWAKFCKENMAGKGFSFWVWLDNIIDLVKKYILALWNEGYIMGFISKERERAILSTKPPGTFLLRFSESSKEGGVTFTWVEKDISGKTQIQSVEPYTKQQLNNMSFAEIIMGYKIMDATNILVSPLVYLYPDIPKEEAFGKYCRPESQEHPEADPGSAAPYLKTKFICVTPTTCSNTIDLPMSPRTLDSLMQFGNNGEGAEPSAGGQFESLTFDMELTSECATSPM
Outline: (§2)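 MDA-MB-231 cells, 1*10⁶ per well, were grown in DMEM for 24 h, serum-starved for 24 h, then treated for 24 h from DMSO solutions (final DMSO 0.1%; DMSO control). Cells were lysed in RIPA with protease and phosphatase inhibitors and protein equalized by BCA. 20-40 µg was run on 4-20% gels and transferred to PVDF, which was blocked in 5% BSA. Primary antibodies were applied overnight and secondary for 1 h, and band intensities were quantified by infrared imaging.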

[7] = target: Signal transducer and activator of transcription 3 (Homo sapiens) (UniProt P40763); experiment: Inhibition of STAT3 in human MDA-MB-231 cells assessed as downregulation of Bcl-xL expression after 24 hrs by western blot analysis; assay type: cell-based; outline: as §2
[8] = target: Signal transducer and activator of transcription 3 (Homo sapiens) (UniProt P40763); experiment: Inhibition of STAT3 in human MDA-MB-231 cells assessed as slight downregulation of Bcl-2 expression at 5 to 25 uM after 24 hrs by western blot analysis; assay type: cell-based; outline: as §2
[9] = target: Signal transducer and activator of transcription 3 (Homo sapiens) (UniProt P40763); experiment: Inhibition of STAT3 in human MDA-MB-231 cells assessed as effect on pSTAT3 expression at 5 to 25 uM after 24 hrs by western blot analysis; assay type: cell-based; outline: as §2
[10] = target: Signal transducer and activator of transcription 3 (Homo sapiens) (UniProt P40763); experiment: Inhibition of STAT3 in human MDA-MB-231 cells assessed as downregulation of cyclinD1 expression at 2.5 to 5 uM after 24 hrs by western blot analysis; assay type: cell-based; outline: as §2
MDA-MB-231 [11] = experiment: Cell cycle arrest in human MDA-MB-231 cells assessed as accumulation of cells at G1 phase at 25 uM incubated for 48 hrs RNase/PI staining based flow cytometry assay (reference value: 64.3 %); assay type: functional
Outline: (§3)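 MDA-MB-231 cells, 5*10⁶ per 10 cm plate, were grown in DMEM for 24 h and then dosed for 48 h from DMSO stocks (final DMSO 0.1%; DMSO as control). Cells were trypsinized, washed twice in cold PBS and fixed in 70% ethanol overnight at -20°C. They were treated with 200 ug/mL RNase for 30 min, stained with 50 ug/mL PI at RT for 30 min, and DNA content was read by flow cytometry.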

MDA-MB-231 [12] = experiment: Cell cycle arrest in human MDA-MB-231 cells assessed as accumulation of cells at S phase at 12.5 uM incubated for 48 hrs RNase/PI staining based flow cytometry assay (reference value: […] %); assay type: functional; outline: as §3
MDA-MB-231 [13] = experiment: Cell cycle arrest in human MDA-MB-231 cells assessed as accumulation of cells at S phase at 25 uM incubated for 48 hrs RNase/PI staining based flow cytometry assay (reference value: 11.5 %); assay type: functional; outline: as §3
MDA-MB-231 [14] = experiment: Cell cycle arrest in human MDA-MB-231 cells assessed as accumulation of cells at G2 phase at 12.5 uM incubated for 48 hrs RNase/PI staining based flow cytometry assay (reference value: 17.4 %); assay type: functional; outline: as §3
MDA-MB-231 [15] = experiment: Cell cycle arrest in human MDA-MB-231 cells assessed as accumulation of cells at G2 phase at 25 uM incubated for 48 hrs RNase/PI staining based flow cytometry assay (reference value: 17.4 %); assay type: functional; outline: as §3
MDA-MB-231 [16] = experiment: Cell cycle arrest in human MDA-MB-231 cells assessed as accumulation of cells at G2 phase at 12.5 uM incubated for 48 hrs by flow cytometry (reference value: […] %)
[17] = target: Signal transducer and activator of transcription 3 (Homo sapiens) (UniProt P40763); experiment: Inhibition of STAT3 in human MDA-MB-231 cells assessed as change in Bcl-2 expression at 0.8 to 1.6 uM after 24 hrs by western blot analysis; assay type: cell-based; outline: as §2
[18] = target: Signal transducer and activator of transcription 3 (Homo sapiens) (UniProt P40763); experiment: Inhibition of STAT3 in human MDA-MB-231 cells assessed as slight down regulation of pSTAT3 expression at 50 to 100 uM after 24 hrs by western blot analysis; assay type: cell-based; outline: as §2
[19] = target: Signal transducer and activator of transcription 3 (Homo sapiens) (UniProt P40763); experiment: Inhibition of STAT3 in human MDA-MB-231 cells assessed as downregulation of cyclinD1 expression at 5 to 25 uM after 24 hrs by western blot analysis; assay type: cell-based; outline: as §2
MDA-MB-231 [20] = experiment: Cell cycle arrest in human MDA-MB-231 cells assessed as accumulation of cells at G1 phase at 5 uM incubated for 48 hrs RNase/PI staining based flow cytometry assay (reference value: 64.3 %); assay type: functional; outline: as §3
MDA-MB-231 [21] = experiment: Cell cycle arrest in human MDA-MB-231 cells assessed as accumulation of cells at G2 phase at 5 uM incubated for 48 hrs RNase/PI staining based flow cytometry assay (reference value: 17.4 %); assay type: functional; outline: as §3
Histone deacetylase 1 [22] = target: T1, Histone deacetylase 1; experiment: Inhibition of HDAC1 in human MDA-MB-231 cells assessed as accumulation of acetylated H4 at 50 to 100 uM by western blot analysis; assay type: cell-based; outline: as §1
[23] = target: T4, Protein deacetylase HDAC6 (Homo sapiens); experiment: Inhibition of HDAC6 in human MDA-MB-231 cells assessed as accumulation of acetylated tubulin at 50 to 100 uM by western blot analysis; assay type: cell-based; outline: as §1
[24] = target: Signal transducer and activator of transcription 3 (Homo sapiens) (UniProt P40763); experiment: Inhibition of STAT3 in human MDA-MB-231 cells assessed as upregulation of Bcl-xLexpression after 24 hrs by western blot analysis; assay type: cell-based; outline: as §2
[25] = target: Signal transducer and activator of transcription 3 (Homo sapiens) (UniProt P40763); experiment: Inhibition of STAT3 in human MDA-MB-231 cells assessed as effect on pSTAT3 expression at 50 to 100 uM after 24 hrs by western blot analysis; assay type: cell-based; outline: as §2
[26] = target: Signal transducer and activator of transcription 3 (Homo sapiens) (UniProt P40763); experiment: Inhibition of STAT3 in human MDA-MB-231 cells assessed as downregulation of cyclinD1 expression at 100 to 200 uM after 24 hrs by western blot analysis; assay type: cell-based; outline: as §2

Compound: CCc1nc(N)nc(N)c1-c1ccc(/C=C/C(=O)NO)cc1
- IC50 (Histone deacetylase 1 [1]): 2.2 µM
- IC50 [2]: 0.4 µM
- IC50 (Histone deacetylase 8): 1.8 µM

Compound: CCc1nc(N)nc(N)c1-c1ccc(-c2cn(CCCCCCCC(=O)NO)nn2)cc1
- IC50 (Histone deacetylase 1 [1]): 0.21 µM
- IC50 [2]: 0.021 µM
- IC50 (A549): 88.5 µM
- IC50 (MCF7): 83.3 µM
- IC50 (MDA-MB-231 [3]): 21.4 µM
- inhibition (Histone deacetylase 1 [4]): Active
- inhibition [5]: Active
- inhibition [6]: Dose-dependent effect
- inhibition [7]: Dose-dependent effect
- inhibition [8]: Active
- inhibition [9]: inactive
- inhibition [10]: Active
- Activity (MDA-MB-231 [11]): 22.1%
- Activity (MDA-MB-231 [12]): 5.17%
- Activity (MDA-MB-231 [13]): 1.63%
- Activity (MDA-MB-231 [14]): 66.8%
- Activity (MDA-MB-231 [15]): 70.6%
- Activity (MDA-MB-231 [16]): 24%

Compound: O=C(CCCCCCC(=O)Nc1ccccc1)NO [VORINOSTAT]
- inhibition [6]: Dose-dependent effect
- inhibition [7]: Dose-dependent effect
- inhibition [17]: inactive
- inhibition [18]: Active
- inhibition [19]: Active
- Activity (MDA-MB-231 [20]): 18.2%
- Activity (MDA-MB-231 [21]): 65.1%

Compound: CCc1nc(N)nc(N)c1-c1ccc(Cl)cc1 [PYRIMETHAMINE]
- IC50 (MCF7): 453 µM
- IC50 (MDA-MB-231 [3]): 238 µM
- inhibition (Histone deacetylase 1 [22]): inactive
- inhibition [23]: inactive
- inhibition [6]: Dose-dependent effect
- inhibition [24]: Active
- inhibition [25]: inactive
- inhibition [26]: Active
